Measurements as given in ChEMBL document CHEMBL1137899, “Glycosylated dihydrochalcones as potent and selective sodium glucose co-transporter 2 (SGLT2) inhibitors” (Bioorg Med Chem Lett, 2004).

What was measured:
[1] = biological target: T1, Sodium/glucose cotransporter 2 (Homo sapiens, UniProt P31639); test: In vitro inhibition of Na-dependent [14C]AMG uptake in CHO-K1 cells expressing human sodium glucose co-transporter 2; type: functional, cell-based
T1 sequence (P31639 whole entry): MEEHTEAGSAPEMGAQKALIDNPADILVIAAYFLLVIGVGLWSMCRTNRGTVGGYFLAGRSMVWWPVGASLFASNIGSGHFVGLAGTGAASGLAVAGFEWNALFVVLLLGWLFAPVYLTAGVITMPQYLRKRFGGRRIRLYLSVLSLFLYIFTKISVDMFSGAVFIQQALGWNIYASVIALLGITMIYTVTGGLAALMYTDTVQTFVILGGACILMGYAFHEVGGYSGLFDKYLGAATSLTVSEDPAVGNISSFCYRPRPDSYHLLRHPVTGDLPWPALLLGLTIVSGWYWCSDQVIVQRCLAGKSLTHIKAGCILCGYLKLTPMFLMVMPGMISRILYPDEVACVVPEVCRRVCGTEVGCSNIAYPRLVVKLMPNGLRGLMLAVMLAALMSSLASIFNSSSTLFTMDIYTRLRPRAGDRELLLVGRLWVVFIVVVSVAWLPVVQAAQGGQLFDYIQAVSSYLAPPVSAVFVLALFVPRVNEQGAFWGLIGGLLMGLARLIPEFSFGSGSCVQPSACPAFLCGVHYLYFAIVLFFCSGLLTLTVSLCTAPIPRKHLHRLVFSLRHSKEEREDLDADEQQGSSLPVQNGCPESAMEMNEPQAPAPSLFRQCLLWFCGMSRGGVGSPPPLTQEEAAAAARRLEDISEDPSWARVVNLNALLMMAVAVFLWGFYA
In short: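 CHO-K1 cells overexpressing human SGLT2 pre-treated with compound for 15 min with or without NaCl, then labelled with 14C-alpha-methylglucopyranoside (AMG, nonmetabolizable glucose analogue); sodium-dependent uptake of label measured.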

Rattus norvegicus = test: (§1) In vivo ability to induce urinary glucose excretion in male Zucker Diabetic Fatty (ZDF) rats at 3 mg/kg i.v. dose; type: functional, Urine; settings: route intravenous
In short: (§2)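 Male ZDF rats, 7–8 weeks, fasted 12 h; compound or vehicle (10% Solutol) given i.v. at 2 mL/kg. Oral glucose challenge (4 mL/kg of 50% solution) 1 h later, rats then placed in metabolism cages with free water access; urine collected for 4 h, glucose quantified with Trinder reagent.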

[2] = Metabolic half-life as a measure of human liver microsomal stability was determined at 5 uM; type: ADME; settings: liver microsomes
[3] = as §1; type: ADME, organism-based, Urine; set-up: dose 3 mg/kg, route intravenous; settings: rat, iv; in short: as §2

Compound | Ki [1] [nM] | also measured
CCOc1ccc(CCC(=O)c2c(N)cc(C)cc2O[C@@H]2O[C@H](CO)[C@@H](O)[C@H](O)[C@H]2O)cc1 | 1280 | 
CCOc1ccc(CCC(=O)c2c(O)cc(C(C)C)cc2O[C@@H]2O[C@H](CO)[C@@H](O)[C@H](O)[C@H]2O)cc1 | 110 | 
Cc1cc(O)c(C(=O)CCc2ccoc2)c(O[C@@H]2O[C@H](CO)[C@@H](O)[C@H](O)[C@H]2O)c1 | 230 | 
O=C(CCc1ccc2c(c1)OCCO2)c1c(Cl)cccc1O[C@@H]1O[C@H](CO)[C@@H](O)[C@H](O)[C@H]1O | > 1700 | 
Cc1cc(N)c(C(=O)CCc2ccc3ccccc3c2)c(O[C@@H]2O[C@H](CO)[C@@H](O)[C@H](O)[C@H]2O)c1 | 520 | 
Cc1cc(N)c(C(=O)CCc2ccc3c(c2)OCCO3)c(O[C@@H]2O[C@H](CO)[C@@H](O)[C@H](O)[C@H]2O)c1 | 290 | 
O=C(CCc1ccc2ccccc2c1)c1c(Cl)cccc1O[C@@H]1O[C@H](CO)[C@@H](O)[C@H](O)[C@H]1O | > 1700 | 
Cc1cc(O)c(C(=O)CCc2ccsc2)c(O[C@@H]2O[C@H](CO)[C@@H](O)[C@H](O)[C@H]2O)c1 | 70 | 
CC(C)c1cc(O)c(C(=O)CCc2ccc3ccccc3c2)c(O[C@@H]2O[C@H](CO)[C@@H](O)[C@H](O)[C@H]2O)c1 | 150 | 
CCOc1ccc(CCC(=O)c2c(O)cc(Cl)cc2O[C@@H]2O[C@H](CO)[C@@H](O)[C@H](O)[C@H]2O)cc1 | 80 | 
O=C(CCc1ccc2ccccc2c1)c1c(O)cc(F)cc1O[C@@H]1O[C@H](CO)[C@@H](O)[C@H](O)[C@H]1O | 70 | 
CCOc1ccc(CCC(=O)c2c(O)cc(CC)cc2O[C@@H]2O[C@H](CO)[C@@H](O)[C@H](O)[C@H]2O)cc1 | 30 | half-life at 5 µM [2]: > 45 min
Cc1cc(O)c(C(=O)CCC2CCCCC2)c(O[C@@H]2O[C@H](CO)[C@@H](O)[C@H](O)[C@H]2O)c1 | 40 | 
CCOc1ccc(CCC(=O)c2c(Cl)cccc2O[C@@H]2O[C@H](CO)[C@@H](O)[C@H](O)[C@H]2O)cc1 | > 1700 | 
O=C(CCc1ccc2ccccc2c1)c1c(O)cc(Cl)cc1O[C@@H]1O[C@H](CO)[C@@H](O)[C@H](O)[C@H]1O | 30 | 
CC(C)c1cc(O)c(C(=O)CCc2ccc3c(c2)OCCO3)c(O[C@@H]2O[C@H](CO)[C@@H](O)[C@H](O)[C@H]2O)c1 | 20 | 

Now from value to compound, other results behind:

Ki [1] [nM] | Compound | also measured
20 | O=C(CCc1ccc2c(c1)OCCO2)c1c(O)cc(Cl)cc1O[C@@H]1O[C@H](CO)[C@@H](O)[C@H](O)[C@H]1O | 
9 | Cc1cc(O)c(C(=O)CCc2ccc3c(c2)OCCO3)c(O[C@@H]2O[C@H](CO)[C@@H](O)[C@H](O)[C@H]2O)c1 | Excreted glucose (Rattus norvegicus): 608 mg; half-life at 5 µM [2]: > 45 min
10 | CCc1cc(O)c(C(=O)CCc2ccc3c(c2)OCCO3)c(O[C@@H]2O[C@H](CO)[C@@H](O)[C@H](O)[C@H]2O)c1 | 
10 | CCc1cc(O)c(C(=O)CCc2ccc3ccccc3c2)c(O[C@@H]2O[C@H](CO)[C@@H](O)[C@H](O)[C@H]2O)c1 | 
10 | Cc1cc(O)c(C(=O)CCc2ccc3ccccc3c2)c(O[C@@H]2O[C@H](CO)[C@@H](O)[C@H](O)[C@H]2O)c1 | 
10 | CCOc1ccc(CCC(=O)c2c(O)cc(C)cc2O[C@@H]2O[C@H](CO)[C@@H](O)[C@H](O)[C@H]2O)cc1 | half-life at 5 µM [2]: > 45 min
4 | Cc1cc(O)c(C(=O)CCc2ccc3occc3c2)c(O[C@@H]2O[C@H](CO)[C@@H](O)[C@H](O)[C@H]2O)c1 | half-life at 5 µM [2]: 24 min; Excreted glucose [3]: 1189 mg
